Experimental data as given in ChEMBL document CHEMBL1146683, “Antiproliferative activity of various flavonoids and related compounds: additive effect of interferon-alpha2b” (Bioorg Med Chem Lett, 2004).
Active and inactive are the calls of the source. The rule behind the calls is not given here.

System: WISH
Experiment: In vitro inhibitory activity against the growth of WISH cell derived from human cervical carcinoma was determined; slight effect
Format: functional, cell-based

| Structure (SMILES) | inhibition |
| --- | --- |
| COc1cc(OC)c2c(=O)cc(-c3ccccc3)oc2c1 | slight effect |
| O=c1c(O)c(-c2ccc(O)c(O)c2)oc2cc(O)cc(O)c12 | Weak activity |
| O=c1cc(-c2ccc(O)cc2)oc2cc(O)cc(O)c12 | Weak activity |
| O=c1cc(-c2ccccc2)oc2ccc3ccccc3c12 | Weak activity |
| O=c1cc(-c2ccccc2)oc2c1ccc1ccccc12 | Weak activity |
| O=C(O)/C=C/c1ccccc1 | slight effect |
| O=c1cc(-c2ccccc2)oc2cc(O)cc(O)c12 | Weak activity |

System: WISH
Experiment: In vitro inhibitory activity against the growth of WISH cell derived from human cervical carcinoma was determined; slight reduction in cell growth
Format: functional, cell-based

| Structure (SMILES) | inhibition |
| --- | --- |
| O=C1CC(c2ccccc2)Oc2ccccc21 (stereo not drawn) | Weak activity |

System: WISH
Experiment: (§1) In vitro inhibitory activity against the growth of WISH cell derived from human cervical carcinoma was determined
Format: functional
Outline: (§2)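 WISH cells (HeLa-derived; grown in MEM with 10% FBS, 2 mM L-glutamine and antibiotics), 10,000 per well. Cells exposed 72 h at 37 °C to a concentration series of compound given in DMSO/ethanol (1:10), with controls solvent-matched. Total cell number read colorimetrically as hexosaminidase level. IC50, the molar concentration giving 50% growth inhibition, was taken from dose–response curves.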

| Structure (SMILES) | Inhibition |
| --- | --- |
| O=c1cc(-c2ccccc2[N+](=O)[O-])oc2ccc([N+](=O)[O-])cc12 | ~70% |
| CCOC(=O)/C=C/c1ccc(O)c(O)c1 [ETHYL CAFFEATE] | 50% |
| CCCCOC(=O)/C=C/c1ccc(O)c(O)c1 [BUTYL CAFFEATE] | ~70% |
| O=c1cc(-c2ccccc2[N+](=O)[O-])oc2ccccc12 | ~70% |

System: WISH
Experiment: In vitro inhibitory activity against the growth of WISH cell derived from human cervical carcinoma was determined; Inactive
Format: functional, cell-based

| Structure (SMILES) | NA | inhibition |
| --- | --- | --- |
| O=c1cc(-c2ccccc2)oc2ccccc12 | inactive | – |
| O=c1cc(-c2ccccc2)oc2ccc([N+](=O)[O-])cc12 | – | inactive |
| O=C(O)/C=C/c1ccc(O)c(O)c1 | inactive | – |

System: WISH
Experiment: as §1
Format: functional, cell-based
Outline: as §2

| Structure (SMILES) | IC50 |
| --- | --- |
| O=c1cc(-c2ccccc2[N+](=O)[O-])oc2ccc([N+](=O)[O-])cc12 | ~3000 nM |
| CCCCOC(=O)/C=C/c1ccc(O)c(O)c1 [BUTYL CAFFEATE] | ~3000 nM |
| O=c1cc(-c2ccccc2[N+](=O)[O-])oc2ccccc12 | ~3000 nM |
